Data as given in ChEMBL document CHEMBL4819011, “Structure-based discovery of 1H-indole-2-carboxamide derivatives as potent ASK1 inhibitors for potential treatment of ulcerative colitis” (Eur J Med Chem, 2021).

target: T1, Mitogen-activated protein kinase kinase kinase 5 (Homo sapiens, UniProt Q99683); experiment: Inhibition of N-terminal GST-tagged recombinant human full length ASK1 expressed in baculovirus-infected Sf21 cells using STK-Substrate-3 biotin as substrate in presence of ATP measured after 2 hrs by HTRF assay
T1 sequence (Q99683 whole entry): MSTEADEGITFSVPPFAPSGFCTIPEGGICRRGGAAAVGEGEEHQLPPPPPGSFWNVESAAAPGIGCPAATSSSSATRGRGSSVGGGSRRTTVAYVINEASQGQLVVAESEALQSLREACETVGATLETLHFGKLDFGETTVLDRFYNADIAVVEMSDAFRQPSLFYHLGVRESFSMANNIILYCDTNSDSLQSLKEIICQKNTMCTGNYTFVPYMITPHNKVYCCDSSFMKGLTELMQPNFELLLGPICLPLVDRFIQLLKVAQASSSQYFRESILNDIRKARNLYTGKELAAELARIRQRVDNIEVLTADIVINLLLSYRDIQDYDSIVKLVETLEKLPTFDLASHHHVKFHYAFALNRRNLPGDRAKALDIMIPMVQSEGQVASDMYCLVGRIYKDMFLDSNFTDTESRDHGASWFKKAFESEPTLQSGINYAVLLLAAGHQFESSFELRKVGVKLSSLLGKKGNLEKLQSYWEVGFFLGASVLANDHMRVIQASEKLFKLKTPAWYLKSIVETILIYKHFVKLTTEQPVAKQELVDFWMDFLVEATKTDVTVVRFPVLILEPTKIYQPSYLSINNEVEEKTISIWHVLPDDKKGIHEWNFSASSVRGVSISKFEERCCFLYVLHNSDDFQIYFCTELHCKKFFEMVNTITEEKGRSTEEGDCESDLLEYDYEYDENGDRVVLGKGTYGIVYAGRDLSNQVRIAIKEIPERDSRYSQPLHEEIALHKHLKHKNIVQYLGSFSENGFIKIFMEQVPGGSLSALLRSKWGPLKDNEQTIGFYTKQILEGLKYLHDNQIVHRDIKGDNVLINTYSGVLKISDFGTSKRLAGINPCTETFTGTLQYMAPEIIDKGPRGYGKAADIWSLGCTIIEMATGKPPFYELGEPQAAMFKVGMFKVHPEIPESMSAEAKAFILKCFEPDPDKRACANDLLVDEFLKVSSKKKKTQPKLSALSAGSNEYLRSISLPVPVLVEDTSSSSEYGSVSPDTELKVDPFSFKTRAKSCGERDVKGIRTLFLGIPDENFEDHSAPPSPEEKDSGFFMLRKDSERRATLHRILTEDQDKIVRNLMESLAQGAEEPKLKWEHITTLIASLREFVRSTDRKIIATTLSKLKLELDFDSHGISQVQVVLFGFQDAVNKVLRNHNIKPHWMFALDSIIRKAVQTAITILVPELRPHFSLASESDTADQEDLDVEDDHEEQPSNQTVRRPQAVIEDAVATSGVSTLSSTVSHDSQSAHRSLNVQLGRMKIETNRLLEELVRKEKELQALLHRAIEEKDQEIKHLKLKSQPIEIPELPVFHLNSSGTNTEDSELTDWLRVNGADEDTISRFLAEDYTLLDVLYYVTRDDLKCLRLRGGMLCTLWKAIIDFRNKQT
How it was run: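 HTRF assay with full-length recombinant human ASK1 at final 2 nM, in buffer containing 5 mM MgCl₂ and 1 mM DTT, 2% DMSO. Reaction run with STK-Substrate 3-biotin (final 2 µM) and ATP for 2 h at rt. STK S3 antibody-Eu then added and incubated a further 1 h. Read at 340 nm excitation and 665 nm emission. IC50 reported as mean ± SD from two independent experiments.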

In order of rising IC50:
1. CC(C)n1cnnc1-c1cccc(NC(=O)c2cc3c(-c4cnn(C)c4)cccc3[nH]2)n1  19.6 nM
2. CC(C)n1cnnc1-c1cccc(NC(=O)c2cc3cccc(-c4ccncc4)c3[nH]2)n1  23.1 nM
3. CC(C)n1cnnc1-c1cccc(NC(=O)c2cc3cc(-c4cn[nH]c4)ccc3[nH]2)n1  31.6 nM
4. CC(C)n1cnnc1-c1cccc(NC(=O)c2cc3ccc(-c4cn[nH]c4)cc3[nH]2)n1  37.5 nM
5. CC(C)n1cnnc1-c1cccc(NC(=O)c2cc3cccc(-c4cn[nH]c4)c3[nH]2)n1  38.9 nM
6. CC(C)n1cnnc1-c1cccc(NC(=O)c2cc3ccccc3[nH]2)n1  41.4 nM
7. COc1ccc2cc(C(=O)Nc3cccc(-c4nncn4C(C)C)n3)[nH]c2c1  54.3 nM
8. C[C@H](CO)n1cnnc1-c1cccc(NC(=O)c2cc3ccccc3[nH]2)n1  65.5 nM
9. CC(C)n1cnnc1-c1cccc(NC(=O)c2cc3ccc(-c4cccnc4)cc3[nH]2)n1  68.5 nM
10. CC(C)n1cnnc1-c1cccc(NC(=O)c2cc3ccc(-c4cnn(C5CCOCC5)c4)cc3[nH]2)n1  73.7 nM
11. Cc1c(C(=O)Nc2cccc(-c3nncn3C(C)C)n2)[nH]c2ccccc12  88.2 nM
12. CC(C)n1cnnc1-c1cccc(NC(=O)c2cc3cccc(Cl)c3[nH]2)n1  89.6 nM
13. CCOC(C)n1cc(-c2ccc3cc(C(=O)Nc4cccc(-c5nncn5C(C)C)n4)[nH]c3c2)cn1 (stereo not drawn)  91.1 nM
14. CC(C)n1cnnc1-c1cccc(NC(=O)c2cc3cccnc3[nH]2)n1  125 nM
15. CC(C)n1cnnc1-c1cccc(NC(=O)c2[nH]c3ccccc3c2-c2ccoc2)n1  143 nM
16. CC(C)n1cnnc1-c1cccc(NC(=O)c2cc3ccccc3o2)n1  152 nM
17. CC(C)n1cnnc1-c1cccc(NC(=O)c2cc3cccc(-c4ccsc4)c3[nH]2)n1  153 nM
18. CC(=O)Nc1cccc2cc(C(=O)Nc3cccc(-c4nncn4C(C)C)n3)[nH]c12  240 nM
19. CC(C)n1cnnc1-c1cccc(NC(=O)c2nc3ccccc3s2)n1  506 nM
20. CC(C)n1cnnc1-c1cccc(NC(=O)c2cc3ccccc3n2C)n1  743 nM
21. Cc1c(C(=O)Nc2cccc(-c3nncn3C(C)C)n2)oc2ccccc12  1110 nM
22. Cc1c(C(=O)Nc2cccc(-n3cnnn3)c2)oc2ccccc12  16700 nM

target: T1, Mitogen-activated protein kinase kinase kinase 5; experiment: Inhibition of ASK1 (unknown origin)

`Cc1cc(F)c(C(=O)Nc2cccc(-c3nncn3[C@@H](C)C(F)(F)F)n2)cc1-n1cnc(C2CC2)c1` was tested, and the IC50 was 4.3 nM.
